Active and inactive are the calls of the source. The rule behind the calls is not given here.
Key:
MG-63 [1] = test: Induction of human MG63 cell differentiation assessed as increase in bone nodule formation after 14 days by Alizarin Red S staining-based spectrophotometric analysis; type: functional
Procedure, shortened: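 Cells from dissociated MG-63 sarcospheres were grown in α-MEM with 10% FBS until 70% confluent. They were then switched to mineralization medium (10 mM β-glycerophosphate, 10−8 M dexamethasone, […] ascorbic acid 2-phosphate) and exposed continuously to 0.025–0.5 μM compound for 14 days. After fixation, Alizarin Red S staining (pH 4.2) was eluted with 10% cetylpyridinium chloride and read at 570 nm. Values are OD relative to medium-alone control, in triplicate.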

[2] = target: Histone deacetylase (Homo sapiens) (UniProt Q13547+O15379+Q9UBN7+Q92769+Q9UQL6+Q8WUI4+Q9BY41+Q96DB2+P56524+Q9UKV0+Q969S8); settings: MG-63, 0.5 to 2 uM
Histone deacetylase 2 = Histone deacetylase 2 (Homo sapiens, UniProt Q92769); test: Inhibition of recombinant HDAC2 (unknown origin) by homogeneous fluorescence release assay
Histone deacetylase 2, sequence (Q92769 whole entry): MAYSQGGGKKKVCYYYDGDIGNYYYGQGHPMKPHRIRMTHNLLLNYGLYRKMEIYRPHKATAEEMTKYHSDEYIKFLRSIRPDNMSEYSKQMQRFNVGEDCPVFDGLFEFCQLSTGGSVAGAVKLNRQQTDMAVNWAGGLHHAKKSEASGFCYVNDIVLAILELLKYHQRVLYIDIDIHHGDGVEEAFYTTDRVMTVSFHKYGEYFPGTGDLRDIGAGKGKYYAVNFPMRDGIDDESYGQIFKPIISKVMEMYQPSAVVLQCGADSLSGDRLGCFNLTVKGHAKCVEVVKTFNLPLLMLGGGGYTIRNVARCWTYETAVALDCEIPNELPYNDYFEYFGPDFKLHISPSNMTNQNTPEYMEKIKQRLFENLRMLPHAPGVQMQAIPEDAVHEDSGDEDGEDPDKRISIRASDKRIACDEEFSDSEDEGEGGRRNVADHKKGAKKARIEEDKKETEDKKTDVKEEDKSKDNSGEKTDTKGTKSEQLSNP

[3] = target: T1, Protein deacetylase HDAC6 (Homo sapiens, UniProt Q9UBN7); test: Inhibition of recombinant HDAC6 (unknown origin) by homogeneous fluorescence release assay
T1 sequence (Q9UBN7 whole entry): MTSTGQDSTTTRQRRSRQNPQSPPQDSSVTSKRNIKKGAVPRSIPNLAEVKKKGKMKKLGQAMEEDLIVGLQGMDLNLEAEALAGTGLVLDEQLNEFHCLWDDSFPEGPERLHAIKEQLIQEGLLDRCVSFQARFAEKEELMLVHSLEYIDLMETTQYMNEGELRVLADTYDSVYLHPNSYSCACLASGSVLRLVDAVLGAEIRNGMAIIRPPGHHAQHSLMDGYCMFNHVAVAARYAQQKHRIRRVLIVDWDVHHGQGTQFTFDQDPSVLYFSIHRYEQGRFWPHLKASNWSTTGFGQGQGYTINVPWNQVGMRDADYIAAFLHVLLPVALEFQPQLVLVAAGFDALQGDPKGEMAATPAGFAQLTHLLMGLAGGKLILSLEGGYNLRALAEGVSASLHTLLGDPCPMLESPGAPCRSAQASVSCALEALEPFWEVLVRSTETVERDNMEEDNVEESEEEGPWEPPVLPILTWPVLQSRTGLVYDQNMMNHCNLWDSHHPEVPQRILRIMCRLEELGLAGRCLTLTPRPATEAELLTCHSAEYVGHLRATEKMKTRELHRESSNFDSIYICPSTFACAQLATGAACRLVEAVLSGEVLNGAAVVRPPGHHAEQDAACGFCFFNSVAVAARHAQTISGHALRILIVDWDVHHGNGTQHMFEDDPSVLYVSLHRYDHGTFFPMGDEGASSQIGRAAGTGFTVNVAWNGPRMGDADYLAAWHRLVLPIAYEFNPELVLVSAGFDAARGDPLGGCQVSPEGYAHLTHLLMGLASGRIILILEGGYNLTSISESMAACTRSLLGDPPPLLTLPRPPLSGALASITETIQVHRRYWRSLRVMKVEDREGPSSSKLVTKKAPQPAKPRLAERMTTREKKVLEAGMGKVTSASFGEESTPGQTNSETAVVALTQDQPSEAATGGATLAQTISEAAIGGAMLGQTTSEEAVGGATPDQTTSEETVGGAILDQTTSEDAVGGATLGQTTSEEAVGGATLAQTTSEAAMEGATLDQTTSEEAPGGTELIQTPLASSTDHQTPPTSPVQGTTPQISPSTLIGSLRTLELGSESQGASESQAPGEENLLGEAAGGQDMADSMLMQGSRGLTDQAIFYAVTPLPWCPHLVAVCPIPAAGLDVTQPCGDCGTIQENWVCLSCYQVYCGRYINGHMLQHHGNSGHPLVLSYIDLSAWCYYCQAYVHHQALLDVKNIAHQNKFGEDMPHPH

[4] = target: T2, Polyamine deacetylase HDAC10 (Homo sapiens, UniProt Q969S8); test: Inhibition of recombinant HDAC10 (unknown origin) by homogeneous fluorescence release assay
T2 sequence (Q969S8 whole entry): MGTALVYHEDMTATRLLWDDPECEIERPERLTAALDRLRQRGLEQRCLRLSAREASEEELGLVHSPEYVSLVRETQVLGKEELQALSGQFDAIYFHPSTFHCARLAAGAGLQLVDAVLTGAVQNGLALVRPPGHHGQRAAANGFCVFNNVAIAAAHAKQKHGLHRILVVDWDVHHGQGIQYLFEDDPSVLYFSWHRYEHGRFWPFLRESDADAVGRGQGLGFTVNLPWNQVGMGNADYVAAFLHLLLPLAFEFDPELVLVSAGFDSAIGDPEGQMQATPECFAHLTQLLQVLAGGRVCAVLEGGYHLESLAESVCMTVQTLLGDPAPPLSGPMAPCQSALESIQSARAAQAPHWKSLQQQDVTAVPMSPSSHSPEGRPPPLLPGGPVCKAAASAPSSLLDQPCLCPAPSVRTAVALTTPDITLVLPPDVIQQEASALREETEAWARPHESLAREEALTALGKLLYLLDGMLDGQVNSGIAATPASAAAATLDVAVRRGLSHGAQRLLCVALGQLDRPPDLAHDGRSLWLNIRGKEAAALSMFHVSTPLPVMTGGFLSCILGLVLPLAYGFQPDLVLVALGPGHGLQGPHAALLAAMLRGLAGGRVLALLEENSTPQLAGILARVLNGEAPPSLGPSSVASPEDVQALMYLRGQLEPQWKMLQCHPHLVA

MG-63 [5] = test: Induction of human MG63 cell differentiation assessed as increase in bone nodule formation at 0.025 to 0.5 uM after 14 days by Alizarin Red S staining-based spectrophotometric analysis relative to control; type: functional
Procedure, shortened: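 MG-63 sarcosphere-derived cells in mineralization medium (10 mM β-glycerophosphate, 10−8 M dexamethasone, ascorbic acid 2-phosphate) with continuous 0.025–0.5 μM exposure for 14 days. Fixed in 3.7% paraformaldehyde, then stained with 2% Alizarin Red S, pH 4.2, for 1 h. Dye eluted with 10% cetylpyridinium chloride and read at 570 nm. OD expressed relative to mineralization-medium control; triplicate.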

[6] = Cytotoxicity against human MG63 cells assessed as growth inhibition at 0.5 uM treated for 14 days measured on day 14 post last treatment by Alamar Blue assay; type: cell-based; settings: mg-63, 336 h
Procedure, shortened: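 MG-63 sarcosphere-derived cells, 10000 seeded, grown in complete α-MEM to 70% confluence. Then kept in mineralization medium (10 mM β-glycerophosphate, 10−8 M dexamethasone, ascorbic acid 2-phosphate) with continuous compound exposure (0.025–0.5 μM) for 14 days. Viability then read by Alamar Blue.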

SMILES	Activity (MG-63 [1])	inhibition [2]	IC50 (Histone deacetylase 2)	IC50 [3]	IC50 [4]	Activity (MG-63 [5])	Activity [6]
O=C(CCCCSc1nc(-c2ccc(-c3ccccc3)cc2)cc(=O)[nH]1)NO	Dose-dependent effect	Active					
O=C(/C=C/c1ccc(NC(=O)C(Cc2ccccc2)c2ccccc2)cn1)NO (configuration not stated)			1.77 µM	0.01 µM	1.8 µM	inactive	Toxic

— ChEMBL document CHEMBL3425488, “Novel histone deacetylase inhibitors induce growth arrest, apoptosis, and differentiation in sarcoma cancer stem cells” (J Med Chem, 2015)
